Test results reported in ChEMBL document CHEMBL2029252, “Pharmacophore-based small molecule CXCR4 ligands” (Bioorg Med Chem Lett, 2012).
The source made the active and inactive calls. No cut-off for these calls is given here.

How the values were obtained:
[1] = molecular target: C-X-C chemokine receptor type 4 (Homo sapiens) (UniProt P61073); test: Displacement of [125I]-CXCL12 from CXCR4 expressed in human Jurkat cells at 10 uM relative to T140; type: cell-based
Procedure, shortened: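 Competition for [125I]-CXCL12 binding to Jurkat cells, test compounds at 10 µM. Percent inhibition expressed relative to that given by the reference peptide T140, set at 100%.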

[2] = test system: Human immunodeficiency virus 1; test: Antiviral activity against X4-tropic HIV1 NL4.3 infected in human MT4 cells assessed as protection from virus-induced cytopathogenicity; type: functional, organism-based; conditions: Human immunodeficiency virus 1, NL4.3, MT4
Procedure, shortened: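 MT-4 cells infected with X4 HIV-1 strain NL4-3; readout is protection from virus-induced cytopathogenicity. EC50 = concentration giving 50% protection, mean of at least three independent experiments.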

[3] = Cytotoxicity against human MT4 cells assessed as reduction of cell viability; type: cell-based
[4] = test system: Human immunodeficiency virus 1; test: Antiviral activity against R5-tropic HIV1 NL(AD8) infected in human PM1 cells expressing CCR5 assessed as protection from virus-induced cytopathogenicity at < 100 uM; type: functional, organism-based
[5] = test system: Human immunodeficiency virus 1; test: Antiviral activity against R5-tropic HIV1 NL(AD8) infected in human PM1 cells expressing CCR5 assessed as protection from virus-induced cytopathogenicity; type: functional, organism-based; conditions: Human immunodeficiency virus 1, NL(AD8)

Chain of C-X-C chemokine receptor type 4 (Homo sapiens) (P61073 whole entry): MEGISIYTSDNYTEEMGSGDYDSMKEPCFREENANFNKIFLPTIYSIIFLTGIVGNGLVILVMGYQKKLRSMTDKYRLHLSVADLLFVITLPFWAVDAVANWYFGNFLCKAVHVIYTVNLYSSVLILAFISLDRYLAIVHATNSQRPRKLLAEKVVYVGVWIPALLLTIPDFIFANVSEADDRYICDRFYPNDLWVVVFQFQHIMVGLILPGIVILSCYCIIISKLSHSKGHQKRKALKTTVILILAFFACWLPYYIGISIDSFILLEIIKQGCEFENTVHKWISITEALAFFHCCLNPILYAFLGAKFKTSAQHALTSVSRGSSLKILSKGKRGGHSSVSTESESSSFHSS

inhibition [1] [%]	EC50 [2] [µM]	EC50 [5] [µM]	SMILES	CC50 [3] [µM]	Activity [4]
13	> 20		C[C@H](NC(=O)[C@H](CCCNC(=N)N)NC(=O)c1ccc(CN(Cc2ccncc2)C(=O)c2ccc(F)cc2)cc1)c1cccc2ccccc12	51	
100	0.33		C[C@H](NC(=O)[C@H](CCCNC(=N)N)NC(=O)c1ccc(CNCc2ccccn2)cc1)c1cccc2ccccc12	80	
15			C[C@@H](NC(=O)[C@H](CCCNC(=N)N)NC(=O)c1ccc(CN(CCc2ccc(F)cc2)Cc2ccccn2)cc1)c1cccc2ccccc12		
0	> 20		C[C@@H](NC(=O)[C@H](CCCNC(=N)N)NC(=O)c1ccc(CN(Cc2ccc(F)cc2)Cc2ccccn2)cc1)c1cccc2ccccc12	35	
79	11		C[C@@H](NC(=O)[C@H](CCCNC(=N)N)NC(=O)c1ccc(CN(CCc2ccc(F)cc2)Cc2cccnc2)cc1)c1cccc2ccccc12	47	inactive
6	> 20		C[C@@H](NC(=O)[C@H](CCCNC(=N)N)NC(=O)c1ccc(CN(CCc2ccccn2)C(=O)c2ccc(F)cc2)cc1)c1cccc2ccccc12	41	
14	> 20		C[C@H](NC(=O)[C@H](CCCNC(=N)N)NC(=O)c1ccc(CN(Cc2cccnc2)C(=O)c2ccc(F)cc2)cc1)c1cccc2ccccc12	57	
36			C[C@H](NC(=O)[C@H](CCCNC(=N)N)NC(=O)c1ccc(CN(CCc2ccc(F)cc2)Cc2cccnc2)cc1)c1cccc2ccccc12		
23	> 4		C[C@H](NC(=O)[C@H](CCCNC(=N)N)NC(=O)c1ccc(CN(CCc2ccc(F)cc2)CCc2ccccn2)cc1)c1cccc2ccccc12	13	
22			C[C@@H](NC(=O)[C@H](CCCNC(=N)N)NC(=O)c1ccc(CN(CCc2cccnc2)C(=O)c2ccc(F)cc2)cc1)c1cccc2ccccc12		
13	> 20		C[C@@H](NC(=O)[C@H](CCCNC(=N)N)NC(=O)c1ccc(CN(CCc2ccc(F)cc2)CCc2ccccn2)cc1)c1cccc2ccccc12	27	
24			C[C@@H](NC(=O)[C@H](CCCNC(=N)N)NC(=O)c1ccc(CN(CCc2cccnc2)Cc2ccc(F)cc2)cc1)c1cccc2ccccc12		
3	> 20		C[C@@H](NC(=O)[C@H](CCCNC(=N)N)NC(=O)c1ccc(CN(Cc2ccccn2)C(=O)c2ccc(F)cc2)cc1)c1cccc2ccccc12	38	
11	> 20		C[C@@H](NC(=O)[C@H](CCCNC(=N)N)NC(=O)c1ccc(CN(Cc2cccnc2)C(=O)c2ccc(F)cc2)cc1)c1cccc2ccccc12	45	
	7.4		C[C@@H](NC(=O)[C@H](CCCNC(=N)N)NC(=O)c1ccc(CNC(=O)c2ccc(C(F)(F)F)cc2)cc1)c1cccc2ccccc12	66	
35			C[C@H](NC(=O)[C@H](CCCNC(=N)N)NC(=O)c1ccc(CN(CCc2ccc(F)cc2)CCc2cccnc2)cc1)c1cccc2ccccc12		
36	> 20		C[C@H](NC(=O)[C@H](CCCNC(=N)N)NC(=O)c1ccc(CN(Cc2ccccn2)C(=O)c2ccc(F)cc2)cc1)c1cccc2ccccc12	37	
25	> 20		C[C@H](NC(=O)[C@H](CCCNC(=N)N)NC(=O)c1ccc(CN(CCc2ccncc2)C(=O)c2ccc(F)cc2)cc1)c1cccc2ccccc12	47	
16	> 4		C[C@H](NC(=O)[C@H](CCCNC(=N)N)NC(=O)c1ccc(CN(CCc2ccc(F)cc2)Cc2ccccn2)cc1)c1cccc2ccccc12	9.9	
32			C[C@H](NC(=O)[C@H](CCCNC(=N)N)NC(=O)c1ccc(CN(CCc2cccnc2)C(=O)c2ccc(F)cc2)cc1)c1cccc2ccccc12		
0			C[C@@H](NC(=O)[C@H](CCCNC(=N)N)NC(=O)c1ccc(CN(CCc2ccncc2)CCc2ccc(F)cc2)cc1)c1cccc2ccccc12		

inhibition [1] [%]	EC50 [2] [µM]	EC50 [5] [µM]	SMILES	CC50 [3] [µM]	Activity [4]
30	> 4		C[C@H](NC(=O)[C@H](CCCNC(=N)N)NC(=O)c1ccc(CN(Cc2ccc(F)cc2)Cc2ccccn2)cc1)c1cccc2ccccc12	11	
20	10		C[C@H](NC(=O)[C@H](CCCNC(=N)N)NC(=O)c1ccc(CN(CCc2ccncc2)Cc2ccc(F)cc2)cc1)c1cccc2ccccc12	44	inactive
16			C[C@@H](NC(=O)[C@H](CCCNC(=N)N)NC(=O)c1ccc(CN(CCc2ccncc2)Cc2ccc(F)cc2)cc1)c1cccc2ccccc12		
26			C[C@H](NC(=O)[C@H](CCCNC(=N)N)NC(=O)c1ccc(CN(CCc2ccc(F)cc2)Cc2ccncc2)cc1)c1cccc2ccccc12		
12	> 20		C[C@@H](NC(=O)[C@H](CCCNC(=N)N)NC(=O)c1ccc(CN(Cc2ccncc2)Cc2ccc(F)cc2)cc1)c1cccc2ccccc12	39	
60	13		C[C@H](NC(=O)[C@H](CCCNC(=N)N)NC(=O)c1ccc(CN(CCc2cccnc2)Cc2ccc(F)cc2)cc1)c1cccc2ccccc12	65	inactive
69	> 11		C[C@@H](NC(=O)[C@H](CCCNC(=N)N)NC(=O)c1ccc(CN(CCc2ccc(F)cc2)CCc2cccnc2)cc1)c1cccc2ccccc12	11	inactive
100			N=C(N)NCCC[C@@H]1NC(=O)[C@H](CCCNC(=N)N)NC(=O)[C@@H](Cc2ccc(O)cc2)NC(=O)CNC(=O)[C@H](Cc2ccc3ccccc3c2)NC1=O	> 10	
6	> 20		C[C@@H](NC(=O)[C@H](CCCNC(=N)N)NC(=O)c1ccc(CN(Cc2ccc(F)cc2)Cc2cccnc2)cc1)c1cccc2ccccc12	37	
25	> 20		C[C@H](NC(=O)[C@H](CCCNC(=N)N)NC(=O)c1ccc(CN(CCc2ccccn2)Cc2ccc(F)cc2)cc1)c1cccc2ccccc12	24	
		0.055	COC[C@@H](c1ccc(C(F)(F)F)cc1)N1CCN(C2(C)CCN(C(=O)c3c(C)ncnc3C)CC2)C[C@@H]1C [VICRIVIROC]		
16	8		C[C@H](NC(=O)[C@H](CCCNC(=N)N)NC(=O)c1ccc(CN(Cc2ccncc2)Cc2ccc(F)cc2)cc1)c1cccc2ccccc12	44	inactive
4	> 4		C[C@@H](NC(=O)[C@H](CCCNC(=N)N)NC(=O)c1ccc(CN(CCc2ccccn2)Cc2ccc(F)cc2)cc1)c1cccc2ccccc12	23	
0	> 20		C[C@H](NC(=O)[C@H](CCCNC(=N)N)NC(=O)c1ccc(CN(CCc2ccccn2)C(=O)c2ccc(F)cc2)cc1)c1cccc2ccccc12	43	
	0.058		Cc1cn([C@H]2C[C@H](N=[N+]=[N-])[C@@H](CO)O2)c(=O)[nH]c1=O [ZIDOVUDINE]	100	
6	> 20		C[C@@H](NC(=O)[C@H](CCCNC(=N)N)NC(=O)c1ccc(CN(Cc2ccncc2)C(=O)c2ccc(F)cc2)cc1)c1cccc2ccccc12	45	
12			C[C@@H](NC(=O)[C@H](CCCNC(=N)N)NC(=O)c1ccc(CN(CCc2ccncc2)C(=O)c2ccc(F)cc2)cc1)c1cccc2ccccc12		
27	> 20		C[C@H](NC(=O)[C@H](CCCNC(=N)N)NC(=O)c1ccc(CN(Cc2ccc(F)cc2)Cc2cccnc2)cc1)c1cccc2ccccc12	41	
44			C[C@@H](NC(=O)[C@H](CCCNC(=N)N)NC(=O)c1ccc(CN(CCc2ccc(F)cc2)Cc2ccncc2)cc1)c1cccc2ccccc12		
51			C[C@H](NC(=O)[C@H](CCCNC(=N)N)NC(=O)c1ccc(CN(CCc2ccncc2)CCc2ccc(F)cc2)cc1)c1cccc2ccccc12		
